Experimental data as given in ChEMBL document CHEMBL1909502, “Design and synthesis of 2-(1, 3-dioxoisoindolin-2-yl)-N-(4-oxo-2-substitutedthiazolidin-3-yl) acetamide derivatives as potential anticonvulsant agents” (Eur J Med Chem, 2011).
The source made the active and inactive calls. No cut-off for these calls is given here.

Key:
Mus musculus [1] = assay: Neurotoxicity in Swiss albino CF1 mouse assessed as minimal motor deficit at 30 to 300 mg/kg, ip after 0.5 hrs by rotarod test; type: toxicity, organism-based; set-up: dose 30-300 mg/kg, route intraperitoneal; conditions: in vivo
In short: (§1)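 Mice (male Swiss albino CF-1, groups of 5) were trained on an accelerating rotarod at 10 rpm with a 3.2 cm rod and had to stay on for two consecutive 90 s trials. Trained animals then received 30, 100 or 300 mg/kg i.p. Deficit was inability to stay on the rod for at least 1 min in each of three trials, checked at 0.5 h and 4 h. The value is the minimal dose giving deficit in 50% or more of the animals.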

Mus musculus [2] = assay: Anticonvulsant activity in Swiss albino CF1 mouse assessed as protection against subcutaneous pentylenetetrazole-induced seizures at 30 to 300 mg/kg, ip after 4 hrs postdose; type: functional, organism-based
In short: (§2)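 Male Swiss albino CF-1 mice, 20–30 g. Compounds were suspended in 0.5% methyl cellulose and given i.p. at 0.01 mL/g, at 30, 100 and 300 mg/kg. MES and sc PTZ seizure tests followed reported procedures at 0.5 h and 4 h post-dose. The value is the minimal dose protecting 50% or more of the animals.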

Mus musculus [3] = assay: Anticonvulsant activity in Swiss albino CF1 mouse assessed as protection against subcutaneous pentylenetetrazole-induced seizures at 30 to 300 mg/kg, ip after 0.5 hrs postdose; type: functional, organism-based; in short: as §2
[4] = Octanol-phosphate buffer partition coefficient, log P of the compound at 5 mg after 24 hrs by UV spectroscopic analysis; type: physicochemical
In short: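 Octanol/phosphate buffer partition at room temperature. 5 mg of drug was added to 10 mL octanol plus 10 mL buffer and shaken mechanically for 24 h. The mixture was left to equilibrate for 6 h, and the phases were separated and membrane-filtered. Drug in the aqueous phase was quantified by UV spectroscopy.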

Mus musculus [5] = assay: Anticonvulsant activity in Swiss albino CF1 mouse assessed as protection against maximal electroshock-induced seizures at 30 to 300 mg/kg, ip after 0.5 hrs postdose; type: functional, organism-based; in short: as §2
Mus musculus [6] = assay: Neurotoxicity in Swiss albino CF1 mouse assessed as decrease in locomotor activity at 30 mg/kg, ip after 4 hrs postdose; type: toxicity, organism-based; set-up: dose 30 mg/kg, route intraperitoneal; scale not given: the % may be the effect or the level left; conditions: in vivo
In short: (§3)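 Compounds in 30% PEG 200 were given i.p. at 30 mg/kg to male Swiss albino CF-1 mice. Locomotor activity was scored digitally in an actophotometer for 10 min, 24 h before dosing and again 0.5 h and 4 h after. The value is the % decrease against the pre-treatment score, as mean ± SEM, with Student's t test at p < 0.05.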

Mus musculus [7] = assay: Neurotoxicity in Swiss albino CF1 mouse assessed as decrease in locomotor activity at 30 mg/kg, ip after 0.5 hrs postdose; type: toxicity, organism-based; set-up: dose 30 mg/kg, route intraperitoneal; scale not given: the % may be the effect or the level left; conditions: in vivo; in short: as §3
Mus musculus [8] = assay: Neurotoxicity in ip dosed Swiss albino CF1 mouse assessed as minimum dose required to produce minimal motor deficit after 4 hrs by rotarod test; type: toxicity, organism-based; conditions: in vivo; in short: as §1
Mus musculus [9] = assay: Anticonvulsant activity in ip dosed Swiss albino CF1 mouse assessed as protection against maximal electroshock-induced seizures after 4 hrs; type: functional; conditions: read-out: MED; in short: as §2
Mus musculus [10] = assay: Anticonvulsant activity in ip dosed Swiss albino CF1 mouse assessed as protection against subcutaneous pentylenetetrazole-induced seizures after 4 hrs; type: functional; conditions: Swiss albino CF1, 4 h, read-out: MED; in short: as §2
Mus musculus [11] = assay: Anticonvulsant activity in ip dosed Swiss albino CF1 mouse assessed as protection against subcutaneous pentylenetetrazole-induced seizures after 0.5 hrs; type: functional; conditions: Swiss albino CF1, 0.5 h, read-out: MED; in short: as §2
Mus musculus [12] = assay: Anticonvulsant activity in ip dosed Swiss albino CF1 mouse assessed as protection against maximal electroshock-induced seizures after 0.5 hrs; type: functional; conditions: read-out: MED; in short: as §2
Mus musculus [13] = assay: Neurotoxicity in Swiss albino CF1 mouse assessed as minimal motor deficit at 30 to 300 mg/kg, ip after 4 hrs by rotarod test; type: toxicity, organism-based; set-up: dose 30-300 mg/kg, route intraperitoneal; conditions: in vivo; in short: as §1
Mus musculus [14] = assay: Anticonvulsant activity in Swiss albino CF1 mouse assessed as protection against maximal electroshock-induced seizures at 30 to 300 mg/kg, ip after 4 hrs postdose; type: functional, organism-based; in short: as §2
Mus musculus [15] = assay: Neurotoxicity in ip dosed Swiss albino CF1 mouse assessed as minimum dose required to produce minimal motor deficit after 0.5 hrs by rotarod test; type: toxicity, organism-based; conditions: in vivo; in short: as §1

Row | Structure (SMILES) | Activity (Mus musculus [1]) | Activity (Mus musculus [2]) | Activity (Mus musculus [3]) | logP at 24 h [4] | Activity (Mus musculus [5]) | Activity (Mus musculus [6]) | Activity (Mus musculus [7]) | MTC (Mus musculus [8]) | minimal effective dose (Mus musculus [9]) | minimal effective dose (Mus musculus [10]) | minimal effective dose (Mus musculus [11]) | minimal effective dose (Mus musculus [12]) | Activity (Mus musculus [13]) | Activity (Mus musculus [14]) | MTC (Mus musculus [15])
1 | O=C(CN1C(=O)c2ccccc2C1=O)NN1C(=O)CSC1c1cccs1 (centres undefined) | Non-toxic | inactive | inactive | 2.15 | inactive | 71.73% | 63.04% | 100 mg/kg | 100 mg/kg |  |  |  |  |  | 
2 | COc1ccc(C2SCC(=O)N2NC(=O)CN2C(=O)c3ccccc3C2=O)cc1OC (centres undefined) | Non-toxic |  |  | 2.78 |  | 27.95% | 20.25% |  | 300 mg/kg | 300 mg/kg | 100 mg/kg | 300 mg/kg | Non-toxic |  | 
3 | O=C(CN1C(=O)c2ccccc2C1=O)NN1C(=O)CSC1c1c[nH]c2ccccc12 (centres undefined) | Non-toxic | inactive |  | 1.59 |  | 25.84% | 9.95% |  | 300 mg/kg |  | 300 mg/kg | 300 mg/kg | Non-toxic |  | 
4 | O=C(CN1C(=O)c2ccccc2C1=O)NN1C(=O)CSC1c1ccco1 (centres undefined) | Non-toxic | inactive | inactive | 1.13 |  | 11.64% | 5.14% |  |  |  |  | 100 mg/kg | Non-toxic | inactive | 
5 | CCCC(CCC)C(=O)[O-].[Na+] [VALPROATE SODIUM] | Non-toxic | inactive |  |  |  |  |  |  |  |  | 300 mg/kg |  | Non-toxic |  | 
6 | O=C(CN1C(=O)c2ccccc2C1=O)NN1C(=O)CSC1c1ccc(Cl)cc1Cl (centres undefined) |  |  |  | 2.54 | inactive | 25.55% | 63.73% |  | 30 mg/kg | 100 mg/kg | 100 mg/kg |  | Non-toxic |  | 300 mg/kg
7 | CN(C)c1ccc(C2SCC(=O)N2NC(=O)CN2C(=O)c3ccccc3C2=O)cc1 (centres undefined) | Non-toxic |  |  | 2.84 |  | 44.08% | 9.78% |  | 300 mg/kg | 300 mg/kg | 300 mg/kg | 300 mg/kg | Non-toxic |  | 
8 | Cc1ccc(C2SCC(=O)N2NC(=O)CN2C(=O)c3ccccc3C2=O)cc1 (centres undefined) | Non-toxic |  |  | 2.97 |  | 68.16% | 25.94% |  | 30 mg/kg | 300 mg/kg | 100 mg/kg | 30 mg/kg | Non-toxic |  | 
9 | O=C(CN1C(=O)c2ccccc2C1=O)NN1C(=O)CSC1c1ccc(O)cc1 (centres undefined) |  | inactive | inactive | 2.4 |  | 43.34% | 68.37% | 300 mg/kg | 100 mg/kg |  |  | 30 mg/kg |  |  | 300 mg/kg
10 | O=C(CN1C(=O)c2ccccc2C1=O)NN1C(=O)CSC1/C=C/c1ccccc1 (centres undefined) | Non-toxic | inactive |  | 3.65 |  | 66.5% | 5.66% |  | 300 mg/kg |  | 300 mg/kg | 300 mg/kg | Non-toxic |  | 
11 | COc1ccc(C2SCC(=O)N2NC(=O)CN2C(=O)c3ccccc3C2=O)cc1 (centres undefined) |  | inactive | inactive | 1.97 |  | 14.93% | 3.25% | 300 mg/kg | 100 mg/kg |  |  | 100 mg/kg |  |  | 300 mg/kg
12 | O=C(CN1C(=O)c2ccccc2C1=O)NN1C(=O)CSC1c1ccccc1O (centres undefined) |  | inactive | inactive | 1.46 |  | 36.91% | 32.63% | 100 mg/kg | 100 mg/kg |  |  | 100 mg/kg |  |  | 100 mg/kg
13 | O=C(CN1C(=O)c2ccccc2C1=O)NN1C(=O)CSC1c1cccnc1 (centres undefined) | Non-toxic | inactive | inactive | 1.25 |  | 24.01% | 18.03% |  | 300 mg/kg |  |  | 100 mg/kg | Non-toxic |  | 
14 | O=C(CN1C(=O)c2ccccc2C1=O)NN1C(=O)CSC1c1ccc(Cl)cc1 (centres undefined) |  | inactive |  | 3.21 |  | 16.13% | 50.83% |  | 300 mg/kg |  | 300 mg/kg | 300 mg/kg | Non-toxic |  | 300 mg/kg
15 | O=C(CN1C(=O)c2ccccc2C1=O)NN1C(=O)CSC1c1c(F)cccc1Cl (centres undefined) | Non-toxic |  |  | 3.79 |  | 30.18% | 12.01% |  | 100 mg/kg | 300 mg/kg | 300 mg/kg | 100 mg/kg | Non-toxic |  | 
16 | COc1cc(C2SCC(=O)N2NC(=O)CN2C(=O)c3ccccc3C2=O)ccc1O (centres undefined) | Non-toxic |  |  | 1.31 |  | 7.31% | 38.13% |  | 100 mg/kg | 300 mg/kg | 300 mg/kg | 30 mg/kg | Non-toxic |  | 
17 | O=C(CN1C(=O)c2ccccc2C1=O)NN1C(=O)CSC1c1ccccc1 (centres undefined) |  |  |  | 2.23 |  | 64.26% | 50% | 30 mg/kg | 100 mg/kg | 300 mg/kg | 100 mg/kg | 100 mg/kg |  |  | 30 mg/kg
18 | O=C1NC(=O)C(c2ccccc2)(c2ccccc2)N1 [PHENYTOIN] |  |  |  |  |  | 18.57% | 33.9% | 100 mg/kg | 30 mg/kg |  |  | 30 mg/kg |  |  | 100 mg/kg
